Screening results (PubChem)
Most compounds without a hit are left out; they make up all but 1.2% or so of the library.
FN deposition inh: inhibitors of fibronectin matrix deposition, primary screen, AH1F cells, Alexa488-fibronectin fluorescence, plate reader; inhibition, % at 12.6 µM; AH1F fibroblasts, overnight; hit rate 0.086% among 350,000;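 active means mean inhibition across replicates of 30% or more, regardless of how many single replicates reach that level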
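test system = AH1F fibroblasts assembling fluorescent fibronectin matrix | quantity = 10000 AH1F cells per well | buffer or medium = DMEM plus 2% serum, read in PBS | doses = single dose, pinned | incubation = 1 h cell attachment, overnight exposure to compound and label | detection = fluorescence at 485 nm excitation, 525 nm emission | read-out basis = inhibition from reduced deposited-fibronectin fluorescence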
A3G deaminase: APOBEC3G DNA deaminase inhibitors, primary screen, biochemical, fluorescence, single-stranded DNA substrate, uHTS. inhibition, % at 20 µM. AID 493012, 2011. DNA dC->dU-editing enzyme APOBEC-3G (Homo sapiens), Q9HC16. hit rate 0.28% among 330,000. recombinant A3G, ssDNA deamination FAM/TAMRA fluorescence;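 active means inhibition of at least 40% at 20 µM, with no more than 30% in the related APOBEC3A deaminase screen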
A3A deaminase: APOBEC3A ssDNA deaminase inhibitors, primary screen, selectivity assay for APOBEC3G inhibitor project, biochemical, FAM/TAMRA oligo cleavage fluorescence; DNA dC->dU-editing enzyme APOBEC-3A (Homo sapiens), P31941; recombinant A3A, FAM/TAMRA ssDNA deamination fluorescence; inhibition, % at 20 µM; hit rate 0.41% among 330,000;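 active means at least 40% inhibition at 20 µM here, with at most 30% in a related deaminase screen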
Target sequence (P31941 whole entry, looked up): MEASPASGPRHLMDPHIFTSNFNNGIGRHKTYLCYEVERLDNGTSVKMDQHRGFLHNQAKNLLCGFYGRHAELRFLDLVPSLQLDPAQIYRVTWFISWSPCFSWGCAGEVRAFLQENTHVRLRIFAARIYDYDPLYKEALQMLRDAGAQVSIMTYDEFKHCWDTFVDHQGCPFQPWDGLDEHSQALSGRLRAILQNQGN
ABHD5 PLIN5 PPI: ABHD5-PLIN5 interaction inhibitors, primary screen, cell lysate, split luciferase complementation, luminescence. hit rate 0.78% among 360,000. AID 602281, 2012. Split G. princeps luciferase complementation, 4 h. Perilipin-5 (Homo sapiens) + 1-acylglycerol-3-phosphate O-acyltransferase ABHD5 (Homo …. inhibition, % at 4 µM;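 active means inhibition above the mean inhibition across every tested compound plus 3 SD, cut at about 22% in these data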
A3G conf: APOBEC3G deaminase inhibitor retest, confirmation, biochemical, fluorescence, single-stranded DNA substrate, single concentration | shares compounds with A3G deaminase | recombinant A3G ssDNA deaminase, UDG/FAM-TAMRA fluorescence | inhibition, % at 20 µM | hit rate 72% among 890 | AID 493152, 2011;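 active means inhibition reaching a set limit in any replicate at 20 µM, the limit being 80% of the first screen's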
UDG ctr A3G: E. coli UDG inhibitors, confirmation, counter-screen for APOBEC3G inhibitor project, biochemical, single concentration, fluorescence, FAM/TAMRA oligo | shares compounds with A3G deaminase | UDG counterscreen | inhibition, % at 20 µM | 710 tested, under 10 active;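 active means compounds giving 40% or more inhibition at 20 µM in any one of the three replicates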;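 further: inhibitors lower the FAM signal released by uracil excision and alkaline cleavage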
Target sequence (P12295 whole entry, looked up): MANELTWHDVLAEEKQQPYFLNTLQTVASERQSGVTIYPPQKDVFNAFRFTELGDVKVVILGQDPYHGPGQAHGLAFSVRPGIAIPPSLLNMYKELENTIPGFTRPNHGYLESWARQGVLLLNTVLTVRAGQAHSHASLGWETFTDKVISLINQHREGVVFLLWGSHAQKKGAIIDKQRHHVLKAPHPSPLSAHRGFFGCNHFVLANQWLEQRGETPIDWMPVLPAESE
Large screens that a line does not name were inactive (follow-up assays come after a bar, where shown).

CO[C@H]1CN(C)C(=O)c2cc(NC(=O)c3cnccn3)ccc2OC[C@H](C)N(CCc2ccccc2)C[C@H]1C	none (no result: A3G deaminase, A3A deaminase, ABHD5 PLIN5 PPI)
CCn1c(-c2ccc(C)cc2)n[nH]c1=S	A3G deaminase 51 | A3G conf inactive
CCOc1ccc(C(=S)NC2CCCCC2)cc1OC	A3G deaminase 58 (no result: FN deposition inh) | A3G conf 50 | UDG ctr A3G inactive
N#CC1=C2SCN(c3ccccc3)CN2C(=O)CC1c1cccs1 (configuration not stated)	A3G deaminase 48 | A3G conf 55 | UDG ctr A3G inactive
Cc1cccc(N2CCN(C(=O)c3ccc4c(c3)NC(=O)C(CSCc3ccc(F)cc3)N4)CC2C)c1 (configuration not stated)	none (no result: FN deposition inh, ABHD5 PLIN5 PPI)
CC(C)(C)c1cc(C(=O)NNC(=O)Nc2cccc(Cl)c2)n(Cc2ccccc2)n1	none
COc1ccc(OC)c(C2CC(=O)N3CN(c4cccc(Cl)c4)CSC3=C2C#N)c1 (configuration not stated)	none
N#CC1=C2SCN(c3ccccc3)CN2C(=O)CC1c1c(Cl)cccc1Cl (configuration not stated)	A3G deaminase 59 | A3G conf 65 | UDG ctr A3G inactive
CN(C)S(=O)(=O)c1cc(NC(=O)CN2CCN(c3ccc(O)cc3)CC2)ccc1Cl	A3G deaminase 58 | A3G conf inactive | UDG ctr A3G inactive
CCOc1ccc(NC(=S)Nc2ccc3nsnc3c2)cc1	none (no result: FN deposition inh)
O=C1NN=C(CSc2n[nH]c(=S)s2)CS1	A3G deaminase 67 | A3G conf 67 | UDG ctr A3G inactive
CN(C)C(=O)c1cccc(-c2ccccc2[C@@H]2[C@@H](CO)N(C(=O)C3CCCC3)[C@H]2C#N)c1	none (no result: A3G deaminase, A3A deaminase, ABHD5 PLIN5 PPI)
C/C=C/c1ccc(OCC(=O)Nc2cc(OC)c(OC)c(OC)c2)c(OC)c1	none
O=S(=O)(c1ccc(N2CCN(CCO)CC2)nc1)N1CCCCC1	A3G deaminase 42 (no result: FN deposition inh) | A3G conf inactive
CCCn1c(-c2ccc(F)cc2)n[nH]c1=S	none
CCC(=O)Nc1ccc2c(c1)OC[C@@H](C)N(C(=O)c1ccc(F)cc1)C[C@@H](C)[C@@H](OC)CN(C)C2=O	none (no result: A3G deaminase, A3A deaminase, ABHD5 PLIN5 PPI)
S=c1[nH]c(-c2ccccc2)cn1/N=C/c1ccncc1	A3G deaminase 56 | A3G conf 71 | UDG ctr A3G inactive
COC(=O)[C@H](C)NC(=O)c1cc2c(cn1)[nH]c1ccccc12	A3G deaminase 50 | A3G conf 77 | UDG ctr A3G inactive
COc1ccc2[nH]c(=O)c(CN(Cc3nnnn3Cc3ccco3)C3CCCCC3)cc2c1	none (no result: FN deposition inh)
Cc1ccc(NC2Sc3ccccc3NC2=O)cc1 (configuration not stated)	A3G deaminase 51 | A3G conf inactive | UDG ctr A3G inactive
CCSC1(SCC)N=C(N)C2(C#N)C(c3ccccc3)NC3=C(CCC3)C12C#N (configuration not stated)	none (no result: FN deposition inh)
CNC(=O)C[C@H]1CC[C@@H]2[C@H](COc3ccc(NC(=O)c4cccs4)cc3C(=O)N2C)O1	none (no result: A3G deaminase, A3A deaminase, ABHD5 PLIN5 PPI)
CCn1c(CCCCc2n[nH]c(=S)n2CC)n[nH]c1=S	A3G deaminase 47 | A3G conf 88 | UDG ctr A3G inactive
Cc1ccc(N(C(=O)c2csnn2)C(C(=O)NC(C)(C)C)c2cccs2)cc1 (configuration not stated)	none (no result: FN deposition inh)
CCCCn1c(-c2ccc([N+](=O)[O-])cc2)n[nH]c1=S	A3G deaminase 48 (no result: FN deposition inh) | A3G conf 76 | UDG ctr A3G inactive
COCCn1c(N)c(N(Cc2ccccc2)C(=O)c2ccc3ccccc3c2)c(=O)[nH]c1=O	none
CC1(C)CN(c2cccc(C#N)c2)C1=O	none
COc1cc2c(cc1OC)-c1nnnn1C(C)(C)C2	none
